Experimental findings from ChEMBL document CHEMBL1128568, “Design and structure-activity relationships of C-terminal cyclic neurotensin fragment analogues” (J Med Chem, 1995) are described below.

pKi: −log10 of the molar value. Non-standard residues stand in square brackets, D forms with d. Residues, ends and D or L forms follow the SMILES beside them. NMeR = CN[C@@H](CCCNC(=N)N)C(=O)O; Tle = CC(C)(C)[C@H](N)C(=O)O

This experiment can be described thus: Binding affinity against neurotensin receptor. The gist of the method: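 Neonatal (10-day postnatal) mouse brain membranes, cerebellum removed, washed by repeated 100000g spins in 5 mM Tris pH 7.5, resuspended 1 g wet weight/mL in 50 mM Tris pH 7.4 with BSA, bacitracin, EDTA, phenanthroline, PMSF. Competition against [3H]NT (0.20 nM final) or [125I-Tyr3]NT (0.21 nM final), 30 min at 25 °C. Separation by filtration on PEI-soaked GF/B filters. Nonspecific binding with 1 μM NT.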
The compound `CC(C)C[C@H](NC(=O)[C@@H](N)CCC(=O)O)C(=O)N[C@@H](Cc1ccc(O)cc1)C(=O)N[C@@H](CCC(=O)O)C(=O)N[C@@H](CC(N)=O)C(=O)N[C@@H](CCCCN)C(=O)N1CCC[C@H]1C(=O)N(C)[C@@H](CCCN=C(N)N)C(=O)N1C(=O)[C@H](CC(C)C)NC(=O)[C@@H](CCC(=O)O)NC(=O)[C@H](Cc2c[nH]c3ccccc23)NC(=O)[C@@H]2CCCN2C(=O)[C@@H]1CCCCN` had a pKi of 5.80.
With `CC(C)C[C@H](NC(=O)[C@@H](N)CCC(=O)O)C(=O)N[C@@H](Cc1ccc(O)cc1)C(=O)N[C@@H](CCC(=O)O)C(=O)N[C@@H](CC(N)=O)C(=O)N[C@@H](CCCCN)C(=O)N1CCC[C@H]1C(=O)N(C)[C@@H](CCCN=C(N)N)C(=O)N1C(=O)[C@H](CC(C)C)NC(=O)[C@H](CCC(=O)O)NC(=O)[C@H](Cc2c[nH]c3ccccc23)NC(=O)[C@@H]2CCCN2C(=O)[C@@H]1CCCCN` the figure was 6.11.
Compound `CC(C)C[C@H](NC(=O)[C@H]1NC(=O)[C@H](Cc2c[nH]c3ccccc23)NC(=O)[C@H]2CCCN2C(=O)[C@H](NC(=O)[C@H](CCCN=C(N)N)N(C)C(=O)[C@@H]2CCCN2C(=O)[C@H](CCCCN)NC(=O)[C@H](CC(N)=O)NC(=O)[C@H](CCC(=O)O)NC(=O)[C@H](Cc2ccc(O)cc2)NC(=O)[C@H](CC(C)C)NC(=O)[C@@H](N)CCC(=O)O)C(C)(C)SSC1(C)C)C(=O)O` gave a pKi of 5.36.
Take `CC(C)C[C@H](NC(=O)[C@@H]1CSSC[C@@H](NC(=O)[C@H](CCCN=C(N)N)N(C)C(=O)[C@@H]2CCCN2C(=O)[C@H](CCCCN)NC(=O)[C@H](CC(N)=O)NC(=O)[C@H](CCC(=O)O)NC(=O)[C@H](Cc2ccc(O)cc2)NC(=O)[C@H](CC(C)C)NC(=O)[C@@H](N)CCC(=O)O)C(=O)N2CCC[C@@H]2C(=O)N[C@@H](Cc2c[nH]c3ccccc23)C(=O)N1)C(=O)O`: the pKi was 6.09.
`CC(C)C[C@H](NC(=O)[C@H]1NC(=O)[C@H](Cc2c[nH]c3ccccc23)NC(=O)[C@H]2CCCN2C(=O)[C@H](NC(=O)[C@H](CCCN=C(N)N)N(C)C(=O)[C@@H]2CCCN2C(=O)[C@H](CCCCN)NC(=O)[C@H](CC(N)=O)NC(=O)[C@H](CCC(=O)O)NC(=O)[C@H](Cc2ccc(O)cc2)NC(=O)[C@H](CC(C)C)NC(=O)[C@@H](N)CCC(=O)O)CSSC1(C)C)C(=O)O` showed a negative-log Ki (pKi) of 7.08.
`CC(C)CC(NC(=O)CC[C@@H]1NC(=O)[C@H](Cc2c[nH]c3ccccc23)NC(=O)[C@@H]2CCCN2C(=O)[C@H](CCCCN)NC(=O)[C@H](CCCN=C(N)N)N(C)C(=O)CN(C(=O)[C@@H]2CCCN2C(=O)[C@H](CCCCN)NC(=O)[C@H](CC(N)=O)NC(=O)[C@H](CCC(=O)O)NC(=O)[C@H](Cc2ccc(O)cc2)NC(=O)[C@H](CC(C)C)NC(=O)[C@@H](N)CCC(=O)O)C1=O)C(=O)O` (some centres undefined) gave a negative logarithm of the Ki (pKi) of 7.55.
In turn, `CC(C)C[C@H](NC(=O)CC[C@@H]1NC(=O)[C@H](Cc2c[nH]c3ccccc23)NC(=O)[C@@H]2CCCN2C(=O)[C@H](CCCCN)NC(=O)[C@@H](CCCN=C(N)N)N(C(=O)[C@@H]2CCCN2C(=O)[C@H](CCCCN)NC(=O)[C@H](CC(N)=O)NC(=O)[C@H](CCC(=O)O)NC(=O)[C@H](Cc2ccc(O)cc2)NC(=O)[C@H](CC(C)C)NC(=O)[C@@H](N)CCC(=O)O)C1=O)C(=O)O` showed a negative logarithm of the Ki (pKi) of 7.80.
For the compound `CC(C)C[C@H](NC(=O)[C@@H](N)CCC(=O)O)C(=O)N[C@@H](Cc1ccc(O)cc1)C(=O)N[C@@H](CCC(=O)O)C(=O)N[C@@H](CC(N)=O)C(=O)N[C@@H](CCCCN)C(=O)N1CCC[C@H]1C(=O)N1C(=O)[C@H](CC(C)C)NC(=O)[C@H](C(C)(C)C)NC(=O)[C@H](Cc2ccc(O)cc2)NC(=O)[C@@H]2CCCN2C(=O)[C@H](CCCCN)NC(=O)[C@H]1CCCN=C(N)N`, the pKi is 6.36.
`CC(C)C[C@H](NC(=O)[C@@H](N)CCC(=O)O)C(=O)N[C@@H](Cc1ccc(O)cc1)C(=O)N[C@@H](CCC(=O)O)C(=O)N[C@@H](CC(N)=O)C(=O)N[C@@H](CCCCN)C(=O)N1CCC[C@H]1C(=O)N1C(=O)[C@H](CCC(=O)O)NC(=O)[C@H](Cc2c[nH]c3ccccc23)NC(=O)[C@@H]2CCCN2C(=O)[C@H](CCCCN)NC(=O)[C@H]1CCCN=C(N)N` showed a pKi of less than 5.00.
With `CC(C)C[C@H](NC(=O)[C@@H](N)CCC(=O)O)C(=O)N[C@@H](Cc1ccc(O)cc1)C(=O)N[C@@H](CCC(=O)O)C(=O)N[C@@H](CC(N)=O)C(=O)N[C@@H](CCCCN)C(=O)N1CCC[C@H]1C(=O)N1C(=O)[C@H](CC(C)C)NC(=O)[C@H](C(C)(C)C)NC(=O)[C@H](Cc2c[nH]c3ccccc23)NC(=O)[C@@H]2CCCN2C(=O)[C@H](CCCCN)NC(=O)[C@@H]1CCCN=C(N)N` the figure was 6.39; with `CC(C)C[C@H](NC(=O)CC[C@@H]1NC(=O)[C@H](Cc2c[nH]c3ccccc23)NC(=O)[C@@H]2CCCN2C(=O)[C@H](C)NC(=O)[C@@H](CCCN=C(N)N)N(C(=O)[C@@H]2CCCN2C(=O)[C@H](CCCCN)NC(=O)[C@H](CC(N)=O)NC(=O)[C@H](CCC(=O)O)NC(=O)[C@H](Cc2ccc(O)cc2)NC(=O)[C@H](CC(C)C)NC(=O)[C@@H](N)CCC(=O)O)C1=O)C(=O)O`, less than 5.00; with `CC(C)C[C@H](NC(=O)C[C@@H]1NC(=O)[C@H](Cc2c[nH]c3ccccc23)NC(=O)[C@@H]2CCCN2C(=O)[C@H](CCCCN)NC(=O)[C@@H](CCCN=C(N)N)N(C(=O)[C@@H]2CCCN2C(=O)[C@H](CCCCN)NC(=O)[C@H](CC(N)=O)NC(=O)[C@H](CCC(=O)O)NC(=O)[C@H](Cc2ccc(O)cc2)NC(=O)[C@H](CC(C)C)NC(=O)[C@@H](N)CCC(=O)O)C1=O)C(=O)O`, 6.04.
On to `CC(C)C[C@H](NC(=O)[C@@H](N)CCC(=O)O)C(=O)N[C@@H](Cc1ccc(O)cc1)C(=O)N[C@@H](CCC(=O)O)C(=O)N[C@@H](CC(N)=O)C(=O)N[C@@H](CCCCN)C(=O)N1CCC[C@H]1C(=O)N1C(=O)[C@H](CCC(=O)NCC(=O)O)NC(=O)[C@H](Cc2c[nH]c3ccccc23)NC(=O)[C@@H]2CCCN2C(=O)[C@H](CCCCN)NC(=O)[C@H]1CCCN=C(N)N`, for which the pKi is 6.60.
`CC(C)C[C@H](NC(=O)CCC[C@@H]1NC(=O)[C@H](Cc2c[nH]c3ccccc23)NC(=O)[C@@H]2CCCN2C(=O)[C@H](CCCCN)NC(=O)[C@H](CCCN=C(N)N)N(C(=O)[C@@H]2CCCN2C(=O)[C@H](CCCCN)NC(=O)[C@H](CC(N)=O)NC(=O)[C@H](CCC(=O)O)NC(=O)[C@H](Cc2ccc(O)cc2)NC(=O)[C@H](CC(C)C)NC(=O)[C@@H](N)CCC(=O)O)C1=O)C(=O)O`: the pKi is 6.08.
In the case of `CC(C)C[C@H](NC(=O)[C@@H](N)CCC(=O)O)C(=O)N[C@@H](Cc1ccc(O)cc1)C(=O)N[C@@H](CCC(=O)O)C(=O)N[C@@H](CC(N)=O)C(=O)N[C@@H](CCCCN)C(=O)N1CCC[C@H]1C(=O)N(C)[C@@H](CCCN=C(N)N)C(=O)N1C(=O)[C@H](CC(C)C)NC(=O)[C@@H](CCC(=O)O)NC(=O)[C@H](Cc2c[nH]c3ccccc23)NC(=O)[C@@H]2CCCN2C(=O)[C@H]1CCCCN`, the negative logarithm of the Ki (pKi) is 5.60.
`CC(=O)N(C(=O)[C@@H]1CCCN1C(=O)[C@H](CCCCN)NC(=O)[C@H](CC(N)=O)NC(=O)[C@H](CCC(=O)O)NC(=O)[C@H](Cc1ccc(O)cc1)NC(=O)[C@H](CC(C)C)NC(=O)[C@@H](N)CCC(=O)O)[C@@H](CCCN=C(N)N)C(=O)N[C@@H](CCCCN)C(=O)N1CCC[C@H]1C(=O)N[C@@H](Cc1c[nH]c2ccccc12)C(=O)N[C@@H](CCC(N)=O)C(=O)N[C@@H](CC(C)C)C(=O)O` gave a pKi of 6.59.
On to `CC(C)C[C@H](NC(=O)[C@H](CCC(=O)O)NC(=O)[C@H](Cc1c[nH]c2ccccc12)NC(=O)[C@@H]1CCCN1C(=O)[C@H](CCCCN)NC(=O)[C@H](CCCN=C(N)N)N(C)C(=O)[C@@H]1CCCN1C(=O)[C@H](CCCCN)NC(=O)[C@H](CC(N)=O)NC(=O)[C@H](CCC(=O)O)NC(=O)[C@H](Cc1ccc(O)cc1)NC(=O)[C@H](CC(C)C)NC(=O)[C@@H](N)CCC(=O)O)C(=O)O` (H-ELYENKP[NMeR]KPWEL-OH), for which the negative logarithm of the Ki (pKi) is less than 5.00.
The value for `CC(C)C[C@H](NC(=O)[C@@H](NC(=O)[C@H](Cc1c[nH]c2ccccc12)NC(=O)[C@@H]1CCCN1C(=O)[C@H](CCCCN)NC(=O)[C@H](CCCN=C(N)N)N(C)C(=O)[C@@H]1CCCN1C(=O)[C@H](CCCCN)NC(=O)[C@H](CC(N)=O)NC(=O)[C@H](CCC(=O)O)NC(=O)[C@H](Cc1ccc(O)cc1)NC(=O)[C@H](CC(C)C)NC(=O)[C@@H](N)CCC(=O)O)C(C)(C)C)C(=O)O` (H-ELYENKP[NMeR]KPW[Tle]L-OH) was 9.17; that for `CC(C)CC(NC(=O)CC[C@H]1NC(=O)[C@H](Cc2c[nH]c3ccccc23)NC(=O)[C@@H]2CCCN2C(=O)[C@H](CCCCN)NC(=O)[C@@H](CCCN=C(N)N)N(C(=O)[C@@H]2CCCN2C(=O)[C@H](CCCCN)NC(=O)[C@H](CC(N)=O)NC(=O)C(CCC(=O)O)NC(=O)[C@H](Cc2ccc(O)cc2)NC(=O)[C@H](CC(C)C)NC(=O)C(N)CCC(=O)O)C1=O)C(=O)O` (stereo in doubt) was less than 5.00.

Broadly, the pKi is the negative decadic logarithm of the Ki, by convention in mol/L. A lower pKi goes with a large Ki.
